The values that follow come from ChEMBL document CHEMBL4825680, “Structure-based discovery of potent and selective small-molecule inhibitors targeting signal transducer and activator of transcription 3 (STAT3)” (Eur J Med Chem, 2021).

The source made the active and inactive calls. The rule behind the calls is not given here.

Data set [1] concerns MDA-MB-231. Briefly: Effect on total STAT1 level in human MDA-MB-231 cells at 0.3 to 3 uM after 3 hrs by Western blotting analysis. The class given is functional, cell-based. The note with it: dose 0.3-3 µM. A digest of the protocol:
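Breast cancer cells were treated with vehicle (0.1% DMSO) or compound, then lysed in RIPA with PMSF and phosphatase inhibitors. 20–50 μg protein was run on 8 or 12% SDS-PAGE, blotted to PVDF, blocked in 5% BSA, probed with primary antibodies overnight at 4 °C, then HRP secondaries, with ECL detection.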
For orientation: A western blot detects proteins with antibodies after separation by electrophoresis.

Data set [2] has as its system MDA-MB-231. Briefly: Induction of apoptosis in human MDA-MB-231 cells assessed as increase in PARP cleavage at 3 uM after 48 hrs by Western blot analysis. Type of data set: functional, cell-based. A digest of the protocol:
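Cells were treated with vehicle (0.1% DMSO) or compound, then analysed by western blot of RIPA lysates (20–50 μg protein, SDS-PAGE, PVDF) for PARP and cleaved caspase-7, with β-actin as loading control. Three independent experiments.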

For data set [3], the target named is T1, Signal transducer and activator of transcription 3 (Homo sapiens, UniProt P40763). In words: Inhibition of HA-tagged STAT3 dimerization (unknown origin) expressed in HEK293T cells preincubated for 3 hrs followed by IL-3 stimulation by immunoprecipitation analysis. The note with it: dose 1-3 µM. The class given is cell-based.
T1 sequence (P40763 whole entry, the tested form may be a part): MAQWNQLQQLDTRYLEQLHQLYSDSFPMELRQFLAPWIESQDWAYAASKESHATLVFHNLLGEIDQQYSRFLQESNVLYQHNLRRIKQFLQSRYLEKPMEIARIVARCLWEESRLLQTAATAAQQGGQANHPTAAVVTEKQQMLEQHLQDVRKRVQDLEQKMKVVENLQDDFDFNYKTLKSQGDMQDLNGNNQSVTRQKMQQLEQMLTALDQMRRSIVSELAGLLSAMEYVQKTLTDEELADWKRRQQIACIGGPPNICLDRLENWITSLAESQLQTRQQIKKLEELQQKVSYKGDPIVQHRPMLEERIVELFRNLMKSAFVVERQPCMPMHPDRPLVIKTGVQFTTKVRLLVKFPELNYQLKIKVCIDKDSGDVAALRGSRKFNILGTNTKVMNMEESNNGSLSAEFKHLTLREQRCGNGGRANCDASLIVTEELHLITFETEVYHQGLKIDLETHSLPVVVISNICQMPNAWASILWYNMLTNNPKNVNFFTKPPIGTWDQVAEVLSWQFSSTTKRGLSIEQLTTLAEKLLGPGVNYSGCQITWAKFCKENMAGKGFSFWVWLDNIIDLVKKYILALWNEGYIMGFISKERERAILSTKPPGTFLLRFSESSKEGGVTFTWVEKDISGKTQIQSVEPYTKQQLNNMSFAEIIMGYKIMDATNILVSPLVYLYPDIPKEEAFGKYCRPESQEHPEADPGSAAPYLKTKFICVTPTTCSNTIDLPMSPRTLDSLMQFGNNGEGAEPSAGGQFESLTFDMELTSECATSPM
The nature of data set [4]: Toxicity in NOD/SCID mouse xenografted with patient-derived breast cancer cells assessed as morphological change in heart at 5 to 15 mg/kg, […] once daily for 20 days by HE staining based assay. Type of data set: organism-based. The note with it: in vivo, iv, dose 5-15 mg/kg, time 20 day. The essentials: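 Female NOD-SCID mice implanted subcutaneously in the flank with about 2 mm³ TNBC PDX fragments. At about 100 mm³ tumour volume, randomised n=6/group: vehicle (PBS with 15% Cremophor EL), 5 or 15 mg/kg intraperitoneally daily. Killed at day 20; heart, liver, spleen, lung and kidney collected for morphological examination.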

Data set [5] deals with T1, Signal transducer and activator of transcription 3. Briefly: Inhibition of STAT3 phosphorylation at Ser727 residue in human HCC70 cells at 3 uM after 3 hrs by Western blotting analysis. The class given is cell-based.
In data set [6] the test system is MDA-MB-231. In words: Induction of apoptosis in human MDA-MB-231 cells assessed as necrotic cells at 3 uM after 48 hrs by Annexin-V-FITC/propidium iodide staining based flow cytometric analysis (Rvb =0.543%). Type of data set: functional.
Data set [7] is described as follows: Metabolic stability in human liver microsomes assessed as clearance at 0.1 uM preincubated for 10 mins followed by NADPH addition and measured upto 60 mins by LC-MS/MS analysis. Type of data set: ADME, Microsome. The note with it: 1 h, time <=70 min. A digest of the protocol: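 Microsomes at 0.33 mg/mL in 0.1 M Tris pH 7.4 with 5 mM MgCl2; compound final 0.1 μM (0.01% DMSO, 0.005% BSA). Preincubated 10 min at 37 °C, then started with 1 mM NADPH. Sampled at 0, 7, 17, 30 and 60 min and quenched with cold methanol. Centrifuged, then analysed by LC-MS/MS.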
Background: Liver microsomes are vesicles of endoplasmic reticulum, rich in cytochrome P450 enzymes.

The target in data set [8] is T1, Signal transducer and activator of transcription 3. Briefly: Inhibition of STAT3 in human HCC70 cells assessed as downregulation of Bcl-xL expression at 0.3 to 3 uM after 24 hrs by western blot analysis. The note with it: dose 0.3-3 µM. The class given is cell-based. The essentials: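 TNBC cells given vehicle (0.1% DMSO) or graded compound levels for 24 h, lysed in RIPA with PMSF and phosphatase inhibitors. BCA-quantified lysate (20–50 µg) run on SDS-PAGE, transferred to PVDF, blocked in 5% BSA. Probed overnight at 4 °C for Bcl-xL, Mcl-1 and c-Myc, with β-actin. HRP secondary, ECL detection. Three independent experiments.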

The target in data set [9] is T2, Signal transducer and activator of transcription 5A (Homo sapiens) (UniProt P42229).
T2 sequence (whole entry): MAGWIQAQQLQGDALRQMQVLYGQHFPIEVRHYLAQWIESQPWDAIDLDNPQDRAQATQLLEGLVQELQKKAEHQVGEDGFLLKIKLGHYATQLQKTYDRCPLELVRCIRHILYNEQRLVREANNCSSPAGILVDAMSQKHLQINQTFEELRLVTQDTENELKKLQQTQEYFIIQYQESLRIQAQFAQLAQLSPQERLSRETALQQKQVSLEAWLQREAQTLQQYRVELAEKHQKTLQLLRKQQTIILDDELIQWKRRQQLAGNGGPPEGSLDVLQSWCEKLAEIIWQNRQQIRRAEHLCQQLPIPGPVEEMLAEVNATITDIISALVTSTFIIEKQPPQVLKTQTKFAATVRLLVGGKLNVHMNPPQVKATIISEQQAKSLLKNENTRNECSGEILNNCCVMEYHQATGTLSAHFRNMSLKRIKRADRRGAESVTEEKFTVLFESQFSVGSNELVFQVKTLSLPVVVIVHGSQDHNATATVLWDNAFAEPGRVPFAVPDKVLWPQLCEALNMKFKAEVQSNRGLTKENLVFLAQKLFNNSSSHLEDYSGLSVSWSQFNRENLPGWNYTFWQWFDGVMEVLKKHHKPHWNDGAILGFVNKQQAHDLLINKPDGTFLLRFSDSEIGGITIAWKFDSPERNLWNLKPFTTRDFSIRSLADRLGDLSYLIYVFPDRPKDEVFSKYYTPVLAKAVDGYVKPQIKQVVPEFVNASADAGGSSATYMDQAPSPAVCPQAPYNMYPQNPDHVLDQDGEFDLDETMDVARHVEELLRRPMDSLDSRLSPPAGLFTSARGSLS
In words: Inhibition of STAT5 phosphorylation at Y694 residue in human MDA-MB-231 cells at 0.3 to 3 uM after 3 hrs by Western blotting analysis. Type of data set: cell-based. The note with it: dose 0.3-3 µM.

In data set [10] the test system is MDA231-LM2-4175. Briefly: Antitumor activity against human MDA231-LM2-4175 cells xenografted in mouse assessed as reduction in Mcl expression at 5 to 15 mg/kg, iv administered once daily for 20 days by Western blotting analysis. The class given is functional, organism-based. The note with it: dose 5-15 mg/kg, time 20.0 day.
Data set [11] has as its system HCC70. Briefly: Antiproliferative activity against human HCC70 cells assessed as reduction in cell viability after 72 hrs by CCK8 assay. The class given is functional, cell-based. The note with it: HCC70, 72 h. A digest of the protocol:
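Cells seeded at 1000–8000 per well were grown overnight, then exposed to 0.1–100 μM compound or 0.1% DMSO vehicle for 72 h. CCK-8 was added for 0.5–4 h at 37 °C and absorbance read at 480 nm. Viability = (OD compound − blank)/(OD vehicle − blank) × 100, with medium as blank. IC50 fitted from three independent experiments.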
On the technique in general: Formazan colour is commonly taken as a measure of viable cells.

A word on the IC50: it is the concentration that inhibits the measured activity by half. For the molecule `O=C(Cc1c(-c2ccccc2)nc2ccccn12)Nc1ccc2c(c1)S(=O)(=O)C=C2`, the outcome in [1] was inactive. Moreover, the outcome in data set [2] and in data set [10] was Active. Further, the inhibition entry in data set [3] is “Dose-Dependent Effect”. In addition, the Activity result in [4] was “Non-Toxic”; in data set [6], 2.09%. For the same molecule, the inhibition result in [5] and in data set [9] was “inactive” throughout. Further, in data set [7], the CLH was determined as 87 mL/min/g. In addition, the inhibition result in data set [8] was “Active”. Moreover, in data set [11], the IC50 was found to be 1100 nM.
